Results reported in article PMC2910123 (Journal of inorganic biochemistry, 2010).

How the values were obtained:
[1] = system: poly (dG-dC).poly (dG-dC); details: cited from earlier work
[2] = system: poly (dA-dT).poly (dA-dT); details: cited from earlier work
CT DNA [3] = test: Spectrophotometric; format: binding, calf; details: 25°C, 5mM Tris/HCl, 50 mM NaClO4 buffer, pH=7.39; average of values calculated at 330 and 343 nm
CT DNA [4] = test: Fluorimetric; format: binding, calf; details: 25°C, 5mM Tris/HCl, 50 mM NaClO4 buffer, pH=7.39; values calculated at 380 nm
CT DNA [5] = test: Thermal denaturation of CT DNA; format: binding, calf; details: 0.5 equivalents of drug, 1h at 25°C, 5 mM Tris/HCl buffer; for ΔTm /1h incubation/25mM NaClO4: pH=7.39, 25mM NaClO4; for ΔTm /1h incubation/50m M NaClO4: pH=7.39, 50 mM NaClO4
SUP-T1 lymphoma cells = test: Cytotoxicity assay by flow cytometry; format: cell-based, human
[6] = system: Jurkat human T lymphocyte leukemia cells; test: Cytotoxicity assay by flow cytometry; format: cell-based
pBR322 plasmid DNA = test: Electrophoresis Mobility Shift Assay; format: binding; details: pBR322, 20 h at 37°C, molar ratios 0.25 to 1.0 (cisplatin 0.5 eq.)
CT DNA [7] = test: Circular dichroism spectroscopy of CT DNA; format: binding, calf; details: incubated at 37°C with increasing drug/DNA ratios
[8] = system: several cancer cell lines; details: cited from earlier work
Jurkat cells = test: Apoptosis assay by two-color flow cytometry; format: cell-based, human; details: 100 µM, 16 h
Summary of the method: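 Jurkat cells were plated at 100,000 cells/well in RPMI 1640 with antibiotics and 10% heat-inactivated newborn calf serum, then exposed to 100 µM test compound (in 0.9% NaCl or DMSO) for 16 h. Cells were pelleted cold, washed in cold medium then PBS, and stained with Annexin V-FITC plus PI in HEPES binding buffer (pH 7.4, 140 mM NaCl, 2.55 mM CaCl2). Compensation used unstained, single- and double-stained cells.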

[9] = system: dedifferentiated liposarcoma cell line LS141; details: cited from earlier work
[10] = system: HCT-116 colon cancer cell lines; details: cited from earlier work

Compound	Kb1, Absorption Titration (CT DNA [3])	Kb2, Absorption Titration (CT DNA [3])	Kb1, Emission Titration (CT DNA [4]) [M⁻¹]	Kb2, Emission Titration (CT DNA [4]) [M⁻¹]	ΔTm /1h incubation/25mM NaClO4 (CT DNA [5])	ΔTm /1h incubation/50m M NaClO4 (CT DNA [5])	effect on electrophoretic mobility of CCC and OC forms (pBR322 plasmid DNA)	also measured
CCN(CC)CCCC(C)Nc1ccnc2cc(Cl)ccc12.O=P(O)(O)O.O=P(O)(O)O (single isomer, unassigned; (-)) [(−)-CQDP]	–	–	–	–	–	–	–	binding affinity ratio of (−) to (+) enantiomer [1]: 1.29; binding affinity ratio of (−) to (+) enantiomer [2]: 1.28
CCN(CC)CCCC(C)Nc1ccnc2cc(Cl)ccc12 (stereo not shown) [CQDP, chloroquine diphosphate]	1.07 ± 0.05 x 10^7 M^−1	1.23 ± 0.68 x 10^5 M^−1	2.63e+07	438000	+4.9 °C	+3.0 °C	does not cause any significant effect	CC50 (SUP-T1 lymphoma cells; Homo sapiens, SUP-T1, 20 h): 130 µM; CC50 ([6]; Homo sapiens, 20 h): 95 µM; changes in CD spectrum of CT DNA (CT DNA [7]): two new sizable CD bands at 330 and 340 nm
N.N.[Cl][Pt][Cl] [cisplatin]	–	–	–	–	–	–	decrease in mobility of the CCC form and an increase in mobility of the OC form	–
Ru(KTZ)2Cl2	–	–	–	–	–	–	–	IC50 [8]: ~25 µM
[Ru(η^6-p-cymene)(η^6-CQDP)][BF4]2 [Complex 5]	2.10 ± 0.68 x 10^7 M^−1	3.15 ± 0.12 x 10^5 M^−1	1.2e+06	354000	+5.1 °C	+2.8 °C	–	CC50 (SUP-T1 lymphoma cells; SUP-T1, 20 h of incubation, PI and flow cytometry, average of triplicates): 70 µM; CC50 ([6]; 20 h of incubation, PI and flow cytometry, average of triplicates): 77 µM; mechanism of cell death (apoptosis/necrosis) (Jurkat cells): mainly induce apoptosis; antitumor activity (in words) [9]: active; antitumor activity (in words) [10]: active
